What was measured:
Conditions in all cases: read-out: Inhibition
[1] = Cytotoxicity against human MCF7 cells at 30 uM; format: cell-based
Summary of the method: (§1)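 MTT assay. Human HeLa (cervix adenocarcinoma), MCF7 (breast adenocarcinoma) and A431 (squamous skin carcinoma) cells were grown in minimal essential medium with 10% foetal bovine serum, antibiotic–antimycotic agents and non-essential amino acids, then seeded in 96-well plates. On day 2 the medium was replaced with compound-containing medium (DMSO final ≤0.1%). Exposure lasted 72 h, followed by 4 h MTT and DMSO solubilization of the formazan.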

[2] = Cytotoxicity against human HeLa cells at 30 uM; format: cell-based; summary of the method: as §1
[3] = Cytotoxicity against human A431 cells at 30 uM; format: cell-based, A-431; summary of the method: as §1

CSC(=S)NCc1c[nH]c2ccccc12 [BRASSININ]
cytotoxicity at 30 µM [1]: 21.5% | cytotoxicity at 30 µM [2]: 25.2%

CSC1=NCc2[nH]c3ccccc3c2S1 [ISOCYCLOBRASSININ]
cytotoxicity at 30 µM [1]: < 10% | cytotoxicity at 30 µM [3]: < 10% | cytotoxicity at 30 µM [2]: 44.5%

c1ccc(CSC2=NCc3[nH]c4ccccc4c3S2)cc1
cytotoxicity at 30 µM [1]: 37.3% | cytotoxicity at 30 µM [2]: 45.8%

S=C(NCc1cc2ccccc2[nH]1)Nc1ccccc1
cytotoxicity at 30 µM [1]: 57.4% | cytotoxicity at 30 µM [3]: 45.7% | cytotoxicity at 30 µM [2]: 50%

S=C(NCc1cc2ccccc2[nH]1)SCc1ccccc1
cytotoxicity at 30 µM [1]: 89% | cytotoxicity at 30 µM [3]: 70.7% | cytotoxicity at 30 µM [2]: 76.1%

CNC(=S)NCc1cc2ccccc2[nH]1
cytotoxicity at 30 µM [1]: < 10% | cytotoxicity at 30 µM [3]: < 10% | cytotoxicity at 30 µM [2]: < 10%

CSC(=S)NCc1cc2ccccc2[nH]1 [ISOBRASSININ]
cytotoxicity at 30 µM [1]: 86.2% | cytotoxicity at 30 µM [3]: 78.6% | cytotoxicity at 30 µM [2]: 83.6%

From ChEMBL document CHEMBL1146145, “Isobrassinin and its analogues: novel types of antiproliferative agents” (Bioorg Med Chem Lett, 2006)
